Values joined by “and” are separate entries in the source; they are usually repeats but may differ in a detail not shown here. Equal values may be shown once.
Tests used:
[1] = biological target: Cyclooxygenase (Rattus norvegicus) (UniProt P35355+Q63921); experiment: In vitro inhibitory activity against Prostaglandin G/H synthase in rat neutrophils at a dose of 50 uM
[2] = biological target: T1, Polyunsaturated fatty acid 5-lipoxygenase (Rattus norvegicus) (UniProt P12527); experiment: In vitro inhibitory activity against Lipoxygenase in rat neutrophils at a dose of 50 uM
T1 sequence (whole entry): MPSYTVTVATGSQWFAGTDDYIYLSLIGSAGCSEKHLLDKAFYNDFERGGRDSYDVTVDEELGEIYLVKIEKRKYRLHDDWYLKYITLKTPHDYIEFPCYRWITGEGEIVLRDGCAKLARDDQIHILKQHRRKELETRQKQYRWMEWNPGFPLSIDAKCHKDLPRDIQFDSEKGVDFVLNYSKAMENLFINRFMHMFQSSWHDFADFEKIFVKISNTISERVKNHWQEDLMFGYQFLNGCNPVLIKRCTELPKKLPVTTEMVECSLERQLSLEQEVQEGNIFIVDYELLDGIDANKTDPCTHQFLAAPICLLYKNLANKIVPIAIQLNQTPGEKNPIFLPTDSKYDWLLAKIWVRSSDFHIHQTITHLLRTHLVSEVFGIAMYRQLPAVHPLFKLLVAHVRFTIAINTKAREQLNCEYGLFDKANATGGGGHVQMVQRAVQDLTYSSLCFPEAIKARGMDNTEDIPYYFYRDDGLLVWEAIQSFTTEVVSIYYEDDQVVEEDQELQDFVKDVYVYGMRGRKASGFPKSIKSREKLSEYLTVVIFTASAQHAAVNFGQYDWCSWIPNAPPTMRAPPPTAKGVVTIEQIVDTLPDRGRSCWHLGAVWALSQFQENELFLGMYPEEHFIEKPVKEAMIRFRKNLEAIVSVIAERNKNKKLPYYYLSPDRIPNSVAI
Method in brief: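 Neutrophils come from the 4 h pleural exudate of male Wistar-Lewis rats given iv BSA plus intrapleural rabbit anti-BSA IgG. Cells are washed, red cells lysed with NH4Cl, and resuspended at about 5×10^6 cells/0.1 mL in Tris pH 7.4 with NaCl and 1 mM CaCl2. Cells are preincubated with compound 4 min at room temperature.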

Rattus norvegicus [3] = experiment: In vivo antiinflammatory activity against rats by RPAR(reverse passive Arthus reaction) synovitis method; format: functional; design: concentration or dose not given beside the values
Method in brief: (§1)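 Lewis rats, oral drug or placebo 1 h before iv BSA (2.28 mg in saline), then intraarticular rabbit anti-BSA (0.54 mg) into one knee and saline into the other, under light anesthesia. Second oral dose at 3 h; the total of both doses is the calculated dose. About 17 h after induction, subpatellar tissue with synovium is excised and weighed. Response is antibody-minus-saline knee weight, tested by analysis of variance.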

Rattus norvegicus [4] = experiment: Tested in vivo for antiinflammatory activity against chronic adjuvant arthritic rat by prophylactic inhibition 2 degree paw after peroral administration of 10 mg/kg of dose; format: functional; details: route oral
Method in brief: (§2)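 Prophylactic regimen, rats. Adjuvant is heat-killed Mycobacterium tuberculosis ground to a fine powder in paraffin oil (6 mg/mL); 0.1 mL is injected into the left hind paw. Oral drug is given 1 h before adjuvant challenge, then for 21 consecutive days; controls receive methyl cellulose. Left (1°) and right (2°) hind paw volumes are measured by plethysmograph.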

Rattus norvegicus [5] = experiment: Tested in vivo for antiinflammatory activity against chronic adjuvant arthritic rat by prophylactic inhibition 1 degree paw after peroral administration of 10 mg/kg of dose; format: functional; details: route oral; method in brief: as §2
Rattus norvegicus [6] = experiment: Compound was tested in vivo for antiinflammatory activity against rats by RPAR(reverse passive Arthus reaction) synovitis method ata dose of 50 mg/kg, po; format: functional; method in brief: as §1
Rattus norvegicus [7] = experiment: Compound was tested in vivo for antiinflammatory activity against chronic adjuvant arthritic rat by prophylactic inhibition 2 degree paw after peroral administration of 25 mg/kg of dose; format: functional; details: route oral
Rattus norvegicus [8] = experiment: Compound was tested in vivo for antiinflammatory activity against chronic adjuvant arthritic rat by prophylactic inhibition 1 degree paw after peroral administration of 25 mg/kg of dose; format: functional; details: route oral
Rattus norvegicus [9] = experiment: Compound was tested in vivo for antiinflammatory activity against chronic adjuvant arthritic rat by prophylactic inhibition 1 degree paw after peroral administration of 36 mg/kg of dose; format: functional; details: route oral
Rattus norvegicus [10] = experiment: Compound was tested in vivo for antiinflammatory activity against chronic adjuvant arthritic rat by prophylactic inhibition 2 degree paw after peroral administration of 36 mg/kg of dose; format: functional; details: route oral

Compound	Inhibition (Rattus norvegicus [3])	inhibition in vivo at 10 mg/kg (Rattus norvegicus [4])	inhibition in vivo at 10 mg/kg (Rattus norvegicus [5])	further results
COc1ccc(Cn2c(O)c(CC=C(C)C)c(=O)n3c4c(=O)n(C)c(=O)n(C)c4nc23)cc1	10%			inhibition [1]: 73%; inhibition [2]: 0% and 15%
CCCCc1c(O)n(Cc2ccc(Cl)c(Cl)c2)c2nc3c(c(=O)n(C)c(=O)n3C)n2c1=O	33%	17%	0%	
Cc1c(O)n(Cc2ccccc2F)c2nc3c(c(=O)n(C)c(=O)n3C)n2c1=O				inhibition in vivo at 50 mg/kg (Rattus norvegicus [6]): 0%
CCOC(=O)c1ccc(Cn2c(O)c(CC=C(C)C)c(=O)n3c4c(=O)n(C)c(=O)n(C)c4nc23)cc1				inhibition in vivo at 25 mg/kg (Rattus norvegicus [7]): 10%; inhibition in vivo at 25 mg/kg (Rattus norvegicus [8]): 0%
CCCc1c(O)n(Cc2cccs2)c2nc3c(c(=O)n(C)c(=O)n3C)n2c1=O	9%	9%	20%	
Cn1c(=O)c2c(nc3n(Cc4ccccc4)c(O)c(CC=C4CCCCC4)c(=O)n23)n(C)c1=O	7%			inhibition in vivo at 36 mg/kg (Rattus norvegicus [9]): 6%; inhibition [1]: 0%; inhibition [2]: 10% and 9%; inhibition in vivo at 36 mg/kg (Rattus norvegicus [10]): 39%
CCCCCCn1c(O)c(CCC)c(=O)n2c3c(=O)n(C)c(=O)n(C)c3nc12	37%	43%	28%	
Cc1c(O)n(Cc2ccc(F)cc2)c2nc3c(c(=O)n(C)c(=O)n3C)n2c1=O	36%			
CCCCc1c(O)n(Cc2ccc(Cl)cc2)c2nc3c(c(=O)n(C)c(=O)n3C)n2c1=O	16%			
CCCCc1c(O)n(Cc2ccc(Cl)cc2Cl)c2nc3c(c(=O)n(C)c(=O)n3C)n2c1=O	31%	29%	0%	
CCCc1c(O)n(CCc2ccccc2)c2nc3c(c(=O)n(C)c(=O)n3C)n2c1=O	27%	38%	14%	
CCCc1c(OC)n2c3c(=O)n(C)c(=O)n(C)c3nc2n(Cc2ccccc2)c1=O	17%			
CC(C)Cc1c(O)n(-c2ccccc2)c2nc3c(c(=O)n(C)c(=O)n3C)n2c1=O	16%			
CCCc1c(O)n(C(C)c2ccccc2)c2nc3c(c(=O)n(C)c(=O)n3C)n2c1=O (configuration not stated)				inhibition in vivo at 50 mg/kg (Rattus norvegicus [6]): 0%
CCCc1c(O)n(-c2ccccc2)c2nc3c(c(=O)n(C)c(=O)n3C)n2c1=O	11%			
